Data on six molecules can be found in ChEMBL document CHEMBL1156530, “Novel conantokins from Conus parius venom are specific antagonists of N-methyl-D-aspartate receptors” (J Biol Chem, 2007).

For assay [1], the target named is Glutamate receptor ionotropic, NMDA 2B (Rattus norvegicus, UniProt P35439+Q00960). Nature of the assay: Inhibition of rat NMDA NR2B receptor expressed in xenopus oocytes coexpressing NMDA NR13b assessed as effect on glycine-induced current response at -70 mV by voltage clamp method. The class given is cell-based, Oocyte. In a few lines: (§1)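 Xenopus oocytes expressing rat NR1-3b with one NR2 subunit (A–D), voltage-clamped at -70 mV. Perfusion was Mg2+-free ND96 (pH 7.2–7.5) with 0.1 mg/ml BSA. Peptide was applied in a static bath for 5–10 min; the agonist-evoked current was then expressed as % of the pre-peptide current. IC50s were taken from concentration-response curves, n ≥ 3 per point.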
Chain of Glutamate receptor ionotropic, NMDA 2B (Q00960 whole entry, the tested form may be a part, one chain of several): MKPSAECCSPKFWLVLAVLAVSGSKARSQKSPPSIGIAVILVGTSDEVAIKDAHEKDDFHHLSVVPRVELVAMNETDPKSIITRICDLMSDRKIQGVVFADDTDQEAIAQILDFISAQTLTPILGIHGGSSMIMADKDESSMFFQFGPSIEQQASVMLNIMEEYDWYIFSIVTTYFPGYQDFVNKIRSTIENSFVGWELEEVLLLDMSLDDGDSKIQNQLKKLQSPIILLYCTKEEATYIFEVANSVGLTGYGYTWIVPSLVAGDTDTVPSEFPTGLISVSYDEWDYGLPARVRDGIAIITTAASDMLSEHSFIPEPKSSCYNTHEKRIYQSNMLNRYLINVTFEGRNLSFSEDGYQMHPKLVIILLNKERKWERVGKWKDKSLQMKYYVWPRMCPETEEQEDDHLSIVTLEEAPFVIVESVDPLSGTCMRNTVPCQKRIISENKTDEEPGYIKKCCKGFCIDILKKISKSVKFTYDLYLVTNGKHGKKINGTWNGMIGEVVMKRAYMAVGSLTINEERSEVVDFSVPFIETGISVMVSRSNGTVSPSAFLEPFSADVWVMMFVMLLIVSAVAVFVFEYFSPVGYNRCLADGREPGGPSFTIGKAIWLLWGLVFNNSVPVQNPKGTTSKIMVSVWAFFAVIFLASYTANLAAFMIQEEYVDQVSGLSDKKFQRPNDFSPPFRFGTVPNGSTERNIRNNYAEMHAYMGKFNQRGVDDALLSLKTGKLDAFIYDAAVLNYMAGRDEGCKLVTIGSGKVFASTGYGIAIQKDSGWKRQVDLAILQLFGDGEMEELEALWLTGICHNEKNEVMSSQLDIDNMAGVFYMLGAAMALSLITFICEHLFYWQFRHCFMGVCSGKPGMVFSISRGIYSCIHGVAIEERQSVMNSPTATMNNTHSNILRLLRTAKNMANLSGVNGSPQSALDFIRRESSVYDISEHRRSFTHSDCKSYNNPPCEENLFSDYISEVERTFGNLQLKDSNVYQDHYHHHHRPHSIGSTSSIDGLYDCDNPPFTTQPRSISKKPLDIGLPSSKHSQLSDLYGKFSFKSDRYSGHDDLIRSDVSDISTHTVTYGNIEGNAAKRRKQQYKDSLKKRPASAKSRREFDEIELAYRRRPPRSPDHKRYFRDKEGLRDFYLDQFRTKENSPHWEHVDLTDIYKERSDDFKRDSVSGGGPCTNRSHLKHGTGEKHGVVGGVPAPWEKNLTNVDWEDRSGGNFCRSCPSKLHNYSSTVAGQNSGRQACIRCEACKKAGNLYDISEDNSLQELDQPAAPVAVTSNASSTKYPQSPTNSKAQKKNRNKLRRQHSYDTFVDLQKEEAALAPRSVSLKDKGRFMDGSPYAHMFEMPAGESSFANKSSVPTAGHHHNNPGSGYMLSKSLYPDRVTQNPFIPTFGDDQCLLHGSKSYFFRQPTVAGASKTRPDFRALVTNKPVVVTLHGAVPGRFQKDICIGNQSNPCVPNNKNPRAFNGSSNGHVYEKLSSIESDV

Assay [2] deals with Glutamate receptor ionotropic, NMDA 2A (Rattus norvegicus, UniProt P35439+Q00959). The experiment in a line: Inhibition of rat NMDA NR2A receptor expressed in xenopus oocytes coexpressing NMDA NR13b assessed as effect on glycine-induced current response at -70 mV by voltage clamp method. Type of assay: cell-based, Oocyte. Put shortly:
as §1

Assay [3] concerns the target Glutamate receptor ionotropic, NMDA 2D (Rattus norvegicus, UniProt P35439+Q62645). The experiment in a line: Inhibition of rat NMDA NR2D receptor expressed in xenopus oocytes coexpressing NMDA NR13b assessed as effect on glycine-induced current response at -70 mV by voltage clamp method. The class given is cell-based, Oocyte. In a few lines: as §1
Assay [4] deals with Glutamate receptor ionotropic, NMDA 2C (Rattus norvegicus, UniProt P35439+Q00961). Nature of the assay: Inhibition of rat NMDA NR2C receptor expressed in xenopus oocytes coexpressing NMDA NR13b assessed as effect on glycine-induced current response at -70 mV by voltage clamp method. Type of assay: cell-based, Oocyte. Put shortly: as §1
Chain of Glutamate receptor ionotropic, NMDA 2C (Q00961 whole entry, one chain of several): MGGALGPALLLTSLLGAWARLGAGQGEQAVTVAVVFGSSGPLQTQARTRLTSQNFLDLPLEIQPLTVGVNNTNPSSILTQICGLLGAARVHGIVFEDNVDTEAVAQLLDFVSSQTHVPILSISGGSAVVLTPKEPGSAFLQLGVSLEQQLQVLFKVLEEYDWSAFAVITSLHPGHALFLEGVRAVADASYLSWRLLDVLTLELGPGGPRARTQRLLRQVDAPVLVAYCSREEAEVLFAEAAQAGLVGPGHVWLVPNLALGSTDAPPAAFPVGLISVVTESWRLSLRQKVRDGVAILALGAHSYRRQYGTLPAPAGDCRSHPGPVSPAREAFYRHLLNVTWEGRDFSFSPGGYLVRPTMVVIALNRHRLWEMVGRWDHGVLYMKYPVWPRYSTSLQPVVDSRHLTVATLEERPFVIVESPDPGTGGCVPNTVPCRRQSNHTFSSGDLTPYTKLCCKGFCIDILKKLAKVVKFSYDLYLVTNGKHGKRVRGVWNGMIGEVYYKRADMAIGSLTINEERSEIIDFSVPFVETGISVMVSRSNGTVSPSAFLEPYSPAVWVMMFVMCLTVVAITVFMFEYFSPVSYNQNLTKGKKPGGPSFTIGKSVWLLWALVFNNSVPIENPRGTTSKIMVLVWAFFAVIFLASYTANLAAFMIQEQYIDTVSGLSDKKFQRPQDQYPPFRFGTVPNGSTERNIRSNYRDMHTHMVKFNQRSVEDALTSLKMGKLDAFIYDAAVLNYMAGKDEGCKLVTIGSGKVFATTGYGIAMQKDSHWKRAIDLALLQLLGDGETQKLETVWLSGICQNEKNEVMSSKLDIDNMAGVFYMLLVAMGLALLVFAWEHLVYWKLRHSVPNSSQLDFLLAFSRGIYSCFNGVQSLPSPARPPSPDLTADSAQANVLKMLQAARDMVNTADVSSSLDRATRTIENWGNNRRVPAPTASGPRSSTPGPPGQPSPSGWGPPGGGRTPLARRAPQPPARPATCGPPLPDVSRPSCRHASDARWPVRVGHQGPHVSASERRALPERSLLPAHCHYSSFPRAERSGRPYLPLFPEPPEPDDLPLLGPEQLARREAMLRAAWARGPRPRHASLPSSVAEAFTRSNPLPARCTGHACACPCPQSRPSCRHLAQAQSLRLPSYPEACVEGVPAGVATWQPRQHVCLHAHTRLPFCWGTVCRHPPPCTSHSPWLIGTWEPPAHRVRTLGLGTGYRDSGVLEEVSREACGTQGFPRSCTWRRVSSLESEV
The species entered for assay [5] is Rattus norvegicus. The experiment in a line: Selectivity ratio, IC50 for rat NMDA NR2A receptor to IC50 for rat NMDA NR2D receptor. In a few lines:
(§2)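 Ratios of IC50s taken from oocyte concentration-response curves for rat NR1-3b co-expressed with NR2A, NR2B or NR2D, recorded at -70 mV in Mg2+-free ND96 with 5–10-min static-bath peptide application, n ≥ 3 per point.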

For assay [6], the species on record is Rattus norvegicus. The experiment in a line: Selectivity ratio, IC50 for rat NMDA NR2D receptor to IC50 for rat NMDA NR2B receptor. Put shortly: as §2
The test system of assay [7] is Mus musculus. Nature of the assay: Induction of sleep in intracranially dosed 10-day old Swiss-Webster mouse assessed as average onset of deep sleep at 1 nmol. Type of assay: functional. In a few lines: (§3)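 Intracranial injection of synthetic peptide (0.5, 1 or 5 nmol) in 20 μl normal saline into 10-day-old Swiss-Webster mice, 2–6 per dose. Con-G served as positive control and saline as negative control. Deep-sleep onset was the time at which a mouse no longer tried to right itself after being rolled onto its back; onset times were averaged.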

In assay [8] the test system is Mus musculus. Nature of the assay: Induction of hyperactivity intracranially dosed 24-day old Swiss-Webster mouse. The class given is functional, organism-based. Put shortly:
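Intracranial injection of 2 nmol peptide in 20 μl normal saline (29-gauge needle) into 24-day-old mice (12.2–12.8 g). An equal volume of saline served as negative control. Mice were watched in cages for hyperactivity: continuous walking, excessive grooming and climbing of the cage wall.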

Assay [9] concerns Mus musculus. Nature of the assay: Induction of sleep in intracranially dosed 10-day old Swiss-Webster mouse assessed as average onset of deep sleep at 5 nmol. The class given is functional. Put shortly: as §3
Assay [10] deals with Mus musculus. The experiment in a line: Induction of sleep in intracranially dosed 10-day old Swiss-Webster mouse assessed as average onset of deep sleep at 0.5 nmol. The class given is functional. Put shortly: as §3
For assay [11], the target named is Glutamate receptor ionotropic, NMDA 2B (Rattus norvegicus) (UniProt Q00960). The experiment in a line: Inhibition of rat NMDA NR2B receptor expressed in xenopus oocytes coexpressing NMDA NR13b assessed as effect on glycine-induced current response at 1 uM at -70 mV by voltage clamp method. Type of assay: cell-based. The following applies: Oocyte. Put shortly: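 Oocytes expressing rat NR1-3b/NR2B, voltage-clamped at -70 mV in Mg2+-free ND96 with 0.1 mg/ml BSA. Baseline currents were recorded, followed by a 10-min static-bath buffer control. Then 1 μM peptide was applied in a static bath for 10 min, and the next agonist-evoked current was expressed as % of the pre-peptide amplitude.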

The structures appear in SMILES notation. The source made the active and inactive calls. The calls are words filed in the database; no cut-off is given here. Non-standard residues stand in square brackets, D forms with d. Residues, ends and D or L forms follow the SMILES beside them. Gla = N[C@@H](CC(C(=O)O)C(=O)O)C(=O)O; Hyp = O=C(O)[C@@H]1C[C@@H](O)CN1

Chain of Glutamate receptor ionotropic, NMDA 2D (Q62645 whole entry, one chain of several): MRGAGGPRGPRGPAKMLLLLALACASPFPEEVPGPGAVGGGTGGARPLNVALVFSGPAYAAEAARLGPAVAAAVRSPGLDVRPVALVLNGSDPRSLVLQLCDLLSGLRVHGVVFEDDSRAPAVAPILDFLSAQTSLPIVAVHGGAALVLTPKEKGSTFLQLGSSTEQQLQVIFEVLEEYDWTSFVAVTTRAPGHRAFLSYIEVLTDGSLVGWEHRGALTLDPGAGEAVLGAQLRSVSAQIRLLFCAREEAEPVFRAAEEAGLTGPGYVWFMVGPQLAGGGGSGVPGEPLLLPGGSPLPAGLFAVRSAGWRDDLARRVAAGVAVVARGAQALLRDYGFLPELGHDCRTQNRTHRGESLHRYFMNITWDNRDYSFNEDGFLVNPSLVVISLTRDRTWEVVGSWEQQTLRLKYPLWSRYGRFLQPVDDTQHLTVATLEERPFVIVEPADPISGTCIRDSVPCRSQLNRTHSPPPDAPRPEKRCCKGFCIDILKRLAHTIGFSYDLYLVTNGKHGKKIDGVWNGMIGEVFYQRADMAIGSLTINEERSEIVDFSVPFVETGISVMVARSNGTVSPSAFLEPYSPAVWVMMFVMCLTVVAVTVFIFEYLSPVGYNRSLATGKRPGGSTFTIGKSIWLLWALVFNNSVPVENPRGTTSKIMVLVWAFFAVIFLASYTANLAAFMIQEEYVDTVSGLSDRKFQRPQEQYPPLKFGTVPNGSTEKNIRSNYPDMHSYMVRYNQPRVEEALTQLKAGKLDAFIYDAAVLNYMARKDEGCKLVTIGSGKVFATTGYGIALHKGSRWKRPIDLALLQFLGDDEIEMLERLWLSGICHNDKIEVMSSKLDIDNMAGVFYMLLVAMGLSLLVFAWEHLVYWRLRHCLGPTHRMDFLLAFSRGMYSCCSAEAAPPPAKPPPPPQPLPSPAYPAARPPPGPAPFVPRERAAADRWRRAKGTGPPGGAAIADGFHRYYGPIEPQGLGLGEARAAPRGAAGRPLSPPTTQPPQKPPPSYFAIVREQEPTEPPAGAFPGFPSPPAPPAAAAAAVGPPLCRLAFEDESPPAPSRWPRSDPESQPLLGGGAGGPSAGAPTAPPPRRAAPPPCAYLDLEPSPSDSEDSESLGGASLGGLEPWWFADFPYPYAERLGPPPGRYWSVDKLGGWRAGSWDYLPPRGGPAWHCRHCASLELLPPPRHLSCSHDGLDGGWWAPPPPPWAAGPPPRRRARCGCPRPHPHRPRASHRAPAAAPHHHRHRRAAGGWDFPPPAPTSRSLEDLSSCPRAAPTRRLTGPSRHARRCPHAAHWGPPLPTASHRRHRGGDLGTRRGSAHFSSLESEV

The term IC50 denotes the concentration needed to halve the response being measured. Turning to `CC(C)C[C@H](NC(=O)CNC(=O)[C@H](CC(C(=O)O)C(=O)O)NC(=O)[C@H](C)NC(=O)[C@H](Cc1c[nH]c2ccccc12)NC(=O)[C@H](CCCCN)NC(=O)[C@H](C)NC(=O)[C@@H](NC(=O)[C@H](CC(C(=O)O)C(=O)O)NC(=O)[C@@H]1C[C@@H](O)CN1C(=O)[C@H](CCC(=O)O)NC(=O)CN)C(C)C)C(=O)N[C@@H](CCCN=C(N)N)C(=O)N[C@@H](CC(C(=O)O)C(=O)O)C(=O)N[C@@H](CCCCN)C(=O)N[C@@H](C)C(=O)N[C@@H](C)C(=O)N[C@@H](CO)C(=O)N[C@@H](CC(N)=O)C(N)=O` (H-GE[Hyp][Gla]VAKWA[Gla]GLR[Gla]KAASN-NH2), the IC50 in assay [1] is 500 nM; in assay [2] it was above 10000 nM; in [3], 8000 nM; in assay [4] it was at least 10000 nM.
In the case of `CC(C)C[C@H](NC(=O)CNC(=O)[C@H](CC(C(=O)O)C(=O)O)NC(=O)[C@H](C)NC(=O)[C@H](Cc1c[nH]c2ccccc12)NC(=O)[C@H](CCCCN)NC(=O)[C@H](C)NC(=O)[C@@H](NC(=O)[C@H](CC(C(=O)O)C(=O)O)NC(=O)[C@@H]1C[C@@H](O)CN1C(=O)[C@H](CCC(=O)O)NC(=O)CN)C(C)C)C(=O)N[C@@H](CCCNC(=N)N)C(=O)N[C@@H](CC(C(=O)O)C(=O)O)C(=O)N[C@@H](CCCCN)C(=O)N[C@@H](C)C(=O)N[C@@H](C)C(=O)N[C@@H](CO)C(=O)N[C@@H](CC(N)=O)C(N)=O` (H-GE[Hyp][Gla]VAKWA[Gla]GLR[Gla]KAASN-NH2), the Ratio IC50 in the assay listed under Rattus norvegicus [5] is above 10; in the assay listed under Rattus norvegicus [6] it was 16. Moreover, the Activity in the assay with Mus musculus [7] is 16.5 min; with Mus musculus [9] it was 10.7 min; in the assay on Mus musculus [10], 21 min. In addition, in the assay with Mus musculus [8], the result was Active.
On to `CC[C@H](C)[C@H](NC(=O)[C@H](CC(N)=O)NC(=O)[C@H](CC(C(=O)O)C(=O)O)NC(=O)[C@H](CCCNC(=N)N)NC(=O)[C@H](C)NC(=O)[C@H](CC(C)C)NC(=O)[C@H](CC(C(=O)O)C(=O)O)NC(=O)[C@H](C)NC(=O)[C@H](C)NC(=O)[C@H](CCSC)NC(=O)[C@H](CCCCN)NC(=O)[C@H](C)NC(=O)[C@@H](NC(=O)[C@H](CC(C(=O)O)C(=O)O)NC(=O)[C@H](CC(C(=O)O)C(=O)O)NC(=O)[C@H](CCC(=O)O)NC(=O)CN)C(C)C)C(=O)N[C@@H](C)C(=O)N[C@@H](CCCCN)C(=O)NCC(=O)N[C@@H](CS)C(=O)N[C@@H](CCCCN)C(=O)N[C@H](C(=O)N[C@@H](CC(N)=O)C(=O)N[C@@H](CS)C(=O)N[C@@H](Cc1ccc(O)cc1)C(=O)N1CCC[C@H]1C(=O)O)C(C)C` [CONANTOKIN-R], for which the IC50 in [1] is 1000 nM; in [2], 1000 nM; in [3], above 10000 nM; in assay [4], 7000 nM. The Ratio IC50 in the assay listed under Rattus norvegicus [5] was below 0.1; in the assay listed under Rattus norvegicus [6], above 10.
As for `CC[C@H](C)[C@H](NC(=O)[C@H](CCCCN)NC(=O)CNC(=O)[C@H](Cc1ccc(O)cc1)NC(=O)[C@H](CCCCN)NC(=O)[C@H](CC(C)C)NC(=O)[C@H](CCC(N)=O)NC(=O)[C@H](Cc1ccc(O)cc1)NC(=O)[C@H](CC(C(=O)O)C(=O)O)NC(=O)[C@H](CCCN=C(N)N)NC(=O)[C@@H](NC(=O)[C@H](C)NC(=O)[C@H](CC(C(=O)O)C(=O)O)NC(=O)[C@H](C)NC(=O)[C@H](Cc1ccc(O)cc1)NC(=O)[C@H](CC(C(=O)O)C(=O)O)NC(=O)[C@@H]1C[C@@H](O)CN1C(=O)[C@H](CCC(=O)O)NC(=O)[C@@H](N)CC(=O)O)[C@@H](C)CC)C(=O)O` (H-DE[Hyp][Gla]YA[Gla]AIR[Gla]YQLKYGKI-OH), the IC50 in [1] is 500 nM; in assay [2], above 10000 nM; in assay [3], 1000 nM; in [4], at least 10000 nM.
As for `CC[C@H](C)[C@H](NC(=O)[C@H](CCCCN)NC(=O)CNC(=O)[C@H](Cc1ccc(O)cc1)NC(=O)[C@H](CCCCN)NC(=O)[C@H](CC(C)C)NC(=O)[C@H](CCC(N)=O)NC(=O)[C@H](Cc1ccc(O)cc1)NC(=O)[C@H](CC(C(=O)O)C(=O)O)NC(=O)[C@H](CCCNC(=N)N)NC(=O)[C@@H](NC(=O)[C@H](C)NC(=O)[C@H](CC(C(=O)O)C(=O)O)NC(=O)[C@H](C)NC(=O)[C@H](Cc1ccc(O)cc1)NC(=O)[C@H](CC(C(=O)O)C(=O)O)NC(=O)[C@@H]1C[C@@H](O)CN1C(=O)[C@H](CCC(=O)O)NC(=O)[C@@H](N)CC(=O)O)[C@@H](C)CC)C(=O)O` (H-DE[Hyp][Gla]YA[Gla]AIR[Gla]YQLKYGKI-OH), the Ratio IC50 in the assay listed under Rattus norvegicus [5] is above 10; in the assay filed under Rattus norvegicus [6], 2. The Activity in the assay on Mus musculus [7] is on record as 14 min; in the assay with Mus musculus [9], 9.7 min; in the assay on Mus musculus [10], 17.5 min. Besides, the outcome with Mus musculus [8] was Active.
In the case of `CC[C@H](C)[C@H](NC(=O)[C@H](CCCCN)NC(=O)CNC(=O)[C@H](Cc1cnc[nH]1)NC(=O)[C@@H](NC(=O)[C@H](CC(C)C)NC(=O)[C@H](CCC(N)=O)NC(=O)[C@H](Cc1ccc(O)cc1)NC(=O)[C@H](CC(C(=O)O)C(=O)O)NC(=O)[C@H](CCCNC(=N)N)NC(=O)[C@@H](NC(=O)CNC(=O)[C@H](CC(C(=O)O)C(=O)O)NC(=O)[C@H](C)NC(=O)[C@H](Cc1ccc(O)cc1)NC(=O)[C@H](CC(C(=O)O)C(=O)O)NC(=O)[C@H](CC(=O)O)NC(=O)[C@H](CCC(=O)O)NC(=O)CN)[C@@H](C)CC)[C@@H](C)CC)C(=O)O` (H-GED[Gla]YA[Gla]GIR[Gla]YQLIHGKI-OH), the IC50 in assay [1] was 200 nM; in assay [2], above 10000 nM; in [3], 1000 nM; in assay [4], at least 10000 nM. The values for the Ratio IC50 in the assay filed under Rattus norvegicus [5] and in the assay listed under Rattus norvegicus [6] were above 10 and 5, respectively. The values for the Activity in the assay on Mus musculus [7], with Mus musculus [9] and with Mus musculus [10] were 12.2 min, 9 min and 18 min, respectively. Also, the result (in the assay with Mus musculus [8]; in assay [11]) was Active.
